Screens (PubChem)
A selection: hits, their analogues and other compounds. The true share with any hit is near 6.7%.
T cruzi inh: T. cruzi replication inhibition; T. cruzi beta-gal in NIH3T3, luminescence, 90 h; inhibition, % (test concentration not listed); 1.4% of 300,000 active; AID 1885;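 active means mean inhibition across valid replicates above about 55%, limit read from the data; inconclusive means mean below that limit but half or more replicates reach it; inactive means mean below it, under half of replicates reach it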;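 further: signal also drops with host cell toxicity which is not excluded here; 0% = plate median of DMSO wells and 100% = zero luminescence signal; higher percent means less beta-gal luminescence so fewer parasites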
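System: mouse NIH/3T3 fibroblasts infected with β-gal-expressing T. cruzi Tulahuen C4 / Input: NIH/3T3 cells, 5,000 per well / Buffer or medium: Low-serum DMEM with 2% FBS / Probe or stimulus: 5000 reporter trypomastigotes per well / Schedule: ≥90 h infection period, 3 h prior cell attachment / Measured by: GalScreen luminescence, 60 min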
CSC inhib: blocks cancer stem cells | cancer stem cell-like cells viability, luminescence | inhibition, % at 7.5 µM | 1.1% of 300,000 active; in the data active means inhibition above about 75%; inconclusive means no clear call, values can overlap the other calls; tested in HMLE shEcad cells
PREPL inhibitor: human PREPL enzyme inhibition | Q4J6C6 | recombinant PREPL, fluorescence polarization activity-based probe | inhibition, % at 5.96 µM | 0.68% of 320,000 active | AID 2751; in the data active means inhibition above about 43%;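 further: 0% = enzyme with DMSO and 100% = wells lacking enzyme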
Target sequence (Q4J6C6 whole entry, looked up): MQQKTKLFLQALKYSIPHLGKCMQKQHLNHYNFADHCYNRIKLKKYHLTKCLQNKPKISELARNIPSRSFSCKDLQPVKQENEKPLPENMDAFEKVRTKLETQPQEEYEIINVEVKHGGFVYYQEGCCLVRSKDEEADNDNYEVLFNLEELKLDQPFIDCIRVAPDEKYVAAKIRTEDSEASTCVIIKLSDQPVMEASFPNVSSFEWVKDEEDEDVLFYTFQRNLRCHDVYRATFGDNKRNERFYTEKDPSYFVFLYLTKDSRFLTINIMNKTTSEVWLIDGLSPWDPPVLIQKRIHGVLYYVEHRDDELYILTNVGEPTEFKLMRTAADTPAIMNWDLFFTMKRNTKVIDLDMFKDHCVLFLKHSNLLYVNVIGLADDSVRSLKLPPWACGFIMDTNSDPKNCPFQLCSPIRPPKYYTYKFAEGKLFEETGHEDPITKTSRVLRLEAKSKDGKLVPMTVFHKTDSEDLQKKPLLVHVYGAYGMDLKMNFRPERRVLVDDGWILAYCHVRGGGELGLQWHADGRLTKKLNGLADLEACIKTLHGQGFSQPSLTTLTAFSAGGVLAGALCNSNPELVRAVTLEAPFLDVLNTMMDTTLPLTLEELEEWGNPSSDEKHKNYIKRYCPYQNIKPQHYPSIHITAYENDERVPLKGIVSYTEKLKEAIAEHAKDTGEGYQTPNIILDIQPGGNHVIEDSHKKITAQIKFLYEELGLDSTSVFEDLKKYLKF
GRIN3A LBD mod: modulates the human NR3A ligand-binding domain | NR3A LBD differential scanning fluorimetry, Tm shift; 0% = protein alone, 100% = glycine-bound protein | Tm shift relative to glycine control, % at 25 µM | 2.5% of 340,000 active | AID 1259313;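 active means melting temperature shift of at least 10% of the positive control shift, at one fixed dose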
Beta apoptosis: beta cell apoptosis inhibition; protection from apoptosis, % (no concentration beside the values); 0.8% of 300,000 active; INS-1E cytokine-induced death, ATP luminescence, 48 h; percent of positive-control rescue, neutral wells zero;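 active means Every replicate reaches about 75%, or at least half do and their mean reaches it too, limit read from the data; inconclusive means At least half of replicates reach the limit but their mean does not; inactive means Under half of replicates reach the limit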;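 further: 0% = cytokine-treated negative control wells and 100% = positive control rescue; higher means more ATP so stronger rescue from cytokine killing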
CHOP inhibitor: inhibitors of CHOP induction in ER stress response. CHO-K1 CHOP-promoter luciferase, tunicamycin-induced, 15-18 h. inhibition, % at 10 µM. 3.8% of 220,000 active;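 active means compounds that reduced the stress-induced luciferase reporter signal by more than about 70% of percent inhibition, limit read from the data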;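 further: 0% = tunicamycin plus vehicle and 100% = wells without tunicamycin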
An asterisk follows results filed as active; ? = inconclusive; · = no result shown.

SMILES | T cruzi inh | CSC inhib | PREPL inhibitor | GRIN3A LBD mod | Beta apoptosis | CHOP inhibitor
Cc1cnc(NC(=O)CN2CCN(c3ccccn3)CC2)s1 | -26.1 | -5.8 | 7.6 | 0.8 | 79.0* | 73.8*
COc1ccc(N2CCN(C(=O)CN(c3ccc(OC)cc3)S(=O)(=O)c3ccccc3)CC2)cc1 | 9.5 | -0.6 | 7.8 | 0.5 | · | ·
Clc1ccc(CNCCCSc2ncccn2)cc1Cl | 56.3* | -9.5 | -8.7 | 0.8 | -0.2 | ·
CCN1/C(=C/c2cc[n+](CCCS(=O)(=O)[O-])c3ccccc23)Sc2ccccc21 | 20.8 | 10.4 | 29.0 | 1.3 | 6.0 | -0.2
C[C@@H]1C[C@H]2[C@@H]3C[C@H](F)C4=CC(=O)C=C[C@]4(C)[C@@]3(Cl)[C@@H](O)C[C@]2(C)[C@H]1C(=O)COC(=O)C(C)(C)C | · | -0.4 | -3.8 | -2.2 | 4.6 | ·
COc1cccc(CN2CC(C(=O)N(C)CC3CCOCC3)CCC2=O)c1 (centres undefined) | -12.0 | 4.2 | 8.1 | -0.3 | -0.9 | ·
CC(C)n1c(CN(C)Cc2ccccc2)nc2c1c(=O)n(C)c(=O)n2C | -20.3 | 9.7 | 24.1 | 2.2 | 96.0* | ·
COc1cc(/C=N\NC(=O)c2ccc(-c3ccccc3)cc2)cc(OC)c1OC(C)=O | · | -8.9 | · | -7.6 | 29.7 | ·
Cc1ccc(SCCN2CCN(C)CCC2=O)cc1 | -13.0 | · | · | 1.8 | · | -33.1
O=C(N/N=C/C=C/c1ccccc1[N+](=O)[O-])c1cccs1 | 6.8 | 1.7 | 6.9 | -0.2 | 1.6 | 26.3
CC(=O)Oc1ccccc1N(C(C)=O)S(=O)(=O)c1ccc2ccccc2c1 | -23.0 | 11.7 | 8.1 | -1.9 | · | 12.4
O=C1NC[C@H](Cc2ccccc2)N(CC2CCCCC2)C1=O | -20.2 | -7.0 | -3.5 | 0.1 | -5.9 | 10.7
CCc1cc(C(=O)c2ccc(C)cc2)c(NC(=O)CCl)s1 | 7.2 | -8.0 | -0.2 | 1.0 | 30.3 | 40.5
CC1CCCCN1S(=O)(=O)c1ccc(C(=O)Nc2ccccc2-c2nc3ccccc3[nH]2)cc1 (centres undefined) | 49.8 | 46.6 | -8.3 | 30.2* | 46.5 | 26.4
COc1ccc(-c2cc(=O)c3cc(OC)ccc3o2)cc1 | 17.8 | 3.1 | 9.5 | -1.8 | 2.5 | 78.2*
CCN(C(=O)COC(=O)c1ccc(-n2c(C)ccc2C)cc1)c1c(N)n(Cc2ccccc2)c(=O)[nH]c1=O | · | · | · | -2.2 | · | ·
Cc1cccc(C)c1NC(=O)CNC(=O)c1cn(-c2ccccc2)nc1-c1ccccc1 | -2.0 | 9.7 | -8.3 | -3.6 | · | ·
Cn1nnnc1Sc1ncnc2scc(-c3ccc([N+](=O)[O-])cc3)c12 | · | 73.1 | 23.8 | 13.5* | -7.0 | ·
O=C(CC1SC(N2CCOCC2)=NC1=O)Nc1ccc(Cl)c(C(F)(F)F)c1 (centres undefined) | · | -14.1 | 22.2 | -2.5 | -14.2 | ·
Cc1ccc(C)c(NC(=O)Cn2nc(-c3ccccc3)nc2-c2ccccc2)c1 | 14.0 | -8.9 | 0.5 | -2.5 | 0.9 | 86.8*
CCNC(=O)CC1SC(=Nc2ccc(C)c([N+](=O)[O-])c2)N(C)C1=O (centres undefined) | -12.4 | -2.1 | 14.6 | -0.6 | · | ·
CC(C)Oc1snc(Cl)c1C(N)=O | 2.3 | -17.2 | -6.0 | -0.2 | -1.5 | -27.0
Cc1cccc(C(=O)NC(=S)NNC(=O)Cc2ccccc2)c1 | -21.7 | -7.5 | 6.7 | -0.3 | 10.2 | 20.2
CC1CCN(S(=O)(=O)c2nnc(NC(=O)c3cccc([N+](=O)[O-])c3)s2)CC1 | 3.4 | 15.6 | -5.5 | 10.6* | 8.7 | ·
COc1cccc(NC(=O)CSc2nnnn2C2CCCCC2)c1 | 7.4 | · | · | -2.0 | · | ·
SMILES | T cruzi inh | CSC inhib | PREPL inhibitor | GRIN3A LBD mod | Beta apoptosis | CHOP inhibitor
COC(=O)CC1=NC(=O)CS1 | -9.3 | -14.1 | -3.7 | 11.0* | -9.2 | 13.5
Cc1ccccc1NC(=O)c1ccc(Cl)c(NC(=O)c2ccncc2)c1 | -21.5 | · | 8.3 | -4.5 | · | 5.4
O=C(CSCC(=O)NN=Cc1ccccc1O)NN=Cc1ccccc1O | · | · | · | 25.5* | · | ·
CCOc1ccc(/C=N/NC(=O)c2nnn(-c3nonc3N)c2CN2CCC(C)CC2)cc1 | -2.6 | 8.1 | -4.6 | 10.9* | 0.1 | ·
CC(C)C[C@H]1CN([C@@H](CC(C)C)CN2CCCC2CN2C(=S)NC[C@@H]2Cc2ccc(O)cc2)C(=S)N1CC1CCCCCC1 (some centres undefined) | · | · | · | 5.2 | · | ·
O=C(Nc1nnc(SCc2ccc(F)cc2)s1)c1ccc2ncsc2c1 | -6.4 | · | · | 1.1 | · | 72.7*
CN(C)CCNC(=O)/C(=C/c1ccc(-c2ccc(Cl)cc2Cl)o1)NC(=O)c1ccccc1 | 32.1 | 110.0* | -20.4 | 1.7 | 99.4* | 44.6
c1ccc(-c2nnc(-c3c[nH]c4ccccc34)nc2-c2ccccc2)cc1 | 31.0 | -8.1 | -4.3 | 8.1 | 9.1 | -15.4
CCCOCC(O)CC(Cc1ccccc1)C(=O)NN (centres undefined) | -10.6 | -11.8 | 12.4 | -0.1 | 3.7 | 2.3
COC(=O)c1ccc(NC(=O)CSc2nc3[nH]ncc3c(=O)[nH]2)cc1 | -8.0 | -0.5 | 10.6 | 14.1* | · | ·
O=C(NCCC(=O)N1CCNC1=O)OCc1ccccc1 | -0.1 | · | 8.8 | 13.7* | · | 11.0
CCC(=O)Nc1ccc(/C(C)=N/NC(=O)c2c(-c3ccccc3Cl)noc2C)cc1 | -25.8 | -17.6 | -0.1 | 11.5* | 1.4 | 9.5
COc1ccc(CCNC(=O)c2nnn(-c3ccccc3OC)c2N)cc1OC | -15.9 | -6.6 | -0.4 | 1.1 | -1.2 | 25.2
Cc1ccsc1CN(C)C(=O)CN1C(=O)NC2(CCCc3ccccc32)C1=O (centres undefined) | · | 10.6 | 6.2 | 2.3 | -5.5 | ·
CCOc1cccc(CN2CCCC(N3CCc4cc(OC)c(OC)cc4C3)C2)c1O (centres undefined) | 64.9* | 17.3 | 7.2 | 4.6 | -4.0 | ·
O=c1cc(-c2ccc3c(c2)OCCO3)oc2ccc(Cl)cc12 | 1.8 | 8.9 | 0.8 | 12.0* | 1.2 | 58.9
CCOC(=O)C1(CCOc2ccccc2)CCN(Cc2ccc(O)c(OCC)c2)CC1 | -19.0 | 17.0 | 33.3 | -0.8 | 10.5 | ·
O=C(N/N=C/c1sc2ccccc2c1O)c1ccccc1 | 20.8 | 35.2 | 5.0 | -6.0 | 102.9* | 64.7
Cc1ccc(NC(=S)C2=C(O)c3ccccc3N(C)S2(=O)=O)cc1 | -4.0 | 9.0 | 9.1 | 0.3 | -6.2 | 25.5
O=C(CSc1n[nH]c(-c2ccco2)n1)Nc1ccc(Br)cc1 | -8.6 | 1.0 | -14.6 | 13.5* | -2.0 | ·
O=C(CN(Cc1ccccc1)C(=O)CCl)c1cccc(Br)c1 | · | 16.1 | -26.1 | -2.6 | 10.4 | ·
O=C(Nc1cccnc1)Nc1cc(Cl)cc(Cl)c1 | 25.3 | 35.9 | -48.8 | 20.6* | 20.2 | 14.1
OC[C@@H]1[C@@H](c2ccc(Cl)cc2)C(c2cccc(Cl)c2)=NN1c1ccccc1 | · | · | · | 31.2* | · | ·
